The text below walks through data of the array DNA melting data of Ke et al. (doi:10.1101/2024.01.08.574731).

Data set [1] can be described thus: folding enthalpy; higher = less favourable; fluorescence melt of hairpins on a sequencing array, two-state fit. The following applies: sodium 0.088 M. Summed up:
(§1)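 Two-state fits, bootstrapped, provided melting temperature and folding enthalpy from Cy3 fluorescence normalised to pre-quench Cy3 and to control constructs. Library hairpins with annealed Cy3 and quencher oligos were imaged on a sequenced MiSeq flow cell in 50 mM Na-HEPES pH 8.0, 25 mM NaCl, at 2.5 °C intervals up to 60 °C. Four replicates were combined with inverse-variance weighting. A 9.35 °C upward shift was applied to fitted temperatures to match UV melts.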

Data set [2] in a line: melting temperature; fluorescence melt of hairpins on a sequencing array, two-state fit, raised by 9.35 °C to match UV melts. The following applies: sodium 0.088 M. Summed up:
as §1

Turning to GTAGTGAAAACTAC (((((....))))), in data set [1], the folding enthalpy is -22.3 kcal/mol. The Tm in data set [2] worked out at 45.1 °C.
On to GTAGTGCGAAAGCATAC (((.(((....)))))), for which, in data set [1], the folding enthalpy was -12.6 kcal/mol. Further, the Tm in data set [2] turned out to be 40.5 °C.
In the case of GTAGTGGGAAACCACTGC (.(((((....))))).), the folding enthalpy in data set [1] is -19.4 kcal/mol. The Tm in data set [2] came out at 50.6 °C.
With GTAGTGGGAAACCATTGC (.(.(((....))).).), the folding enthalpy in data set [1] is -10.3 kcal/mol. Besides, in data set [2], the Tm stood at 24.3 °C.
For GTAGTGGGAAACTACTAC (((((.(....).))))) the same measures were -31.7 kcal/mol and 47.5 °C.
For GTAGTTCGAAAGAAGTAC (((.(((....))).))) the same measures were -25 kcal/mol and 46 °C.
On to GTAGTTGGAAACAACTGC (.(((((....))))).), for which, in data set [1], the folding enthalpy was -18 kcal/mol. Also, the Tm in data set [2] was 47.6 °C.
Regarding GTAGTTGGAAACAATTAC (((.(((....))).))), in data set [1], the folding enthalpy is -23.4 kcal/mol. The Tm in data set [2] worked out at 34.2 °C.
In the case of GTAGTTGGAAACGATTAC (((.(.(....).).))), in data set [1], the folding enthalpy was -13.7 kcal/mol. Further, in data set [2], the Tm amounted to 30.9 °C.
On the same counts, the results for GTATAAGGAAACTTGTAC (((.(((....))).))) are -17.1 kcal/mol and 31.5 °C.
On to GTATACCGAAAGGTCTAC (((.(((....))).))), for which the folding enthalpy in data set [1] was -22.4 kcal/mol. Besides, in data set [2], the Tm worked out at 40.7 °C.
On to GTATACCGAAAGGTGTAC (((.(((....))).))), for which, in data set [1], the folding enthalpy was -27.6 kcal/mol. Besides, the Tm in data set [2] was 51.6 °C.
Consider GTATACCGAAAGGTTTAC (((.(((....))).))), for which the folding enthalpy in data set [1] is -27.5 kcal/mol. In addition, the Tm in data set [2] is 43.3 °C.
GTATACGAAAGTACTAC ((((((....))).))): the folding enthalpy in data set [1] was -13.1 kcal/mol. Besides, the Tm in data set [2] is 27.6 °C.
For GTATAGCGAAAGCTCTAC (((.(((....))).))) the same measures were -17.3 kcal/mol and 39.7 °C.
Take GTATATGAAAATATAC ((((((....)))))): the folding enthalpy in data set [1] is -23.7 kcal/mol. Further, the Tm in data set [2] was determined as 39.1 °C.
On the same counts, the results for GTATATGGAAACATGTAC (((.(((....))).))) are -29.6 kcal/mol and 37.2 °C.
On the same counts, the results for GTATCACGAAAGTGGTAC (((.(((....))).))) are -27.9 kcal/mol and 52.8 °C.
For GTATCAGCGAAAGCTTAC (((..(((....)))))) the same measures were -8.4 kcal/mol and 26.3 °C.
Take GTATCCCCGAAAGGGTAC (((..(((....)))))): the folding enthalpy in data set [1] is -14.8 kcal/mol. Moreover, the Tm in data set [2] turned out to be 35.5 °C.
On the same counts, the results for GTATCCCGAAAGGGGTAC (((.(((....))).))) are -38.2 kcal/mol and 55.6 °C.
Take GTATCCGAAAGGAAATAC ((((((....)))..))): the folding enthalpy in data set [1] is -16.8 kcal/mol. In data set [2], the Tm turned out to be 31 °C.
On the same counts, the results for GTATCCGAAAGGAGTTAC ((((((....)))..))) are -14.9 kcal/mol and 25.3 °C.
Take GTATCCGGAAACGAATAC ((((.((....)).)))): the folding enthalpy in data set [1] is -26.5 kcal/mol. Moreover, the Tm in data set [2] came out at 33.5 °C.
As for GTATCGCGAAAGCGTAC (((.(((....)))))), in data set [1], the folding enthalpy was -12.1 kcal/mol. The Tm in data set [2] came to 44.5 °C.
For GTATGACGAAAGTCGTAC (((.(((....))).))) the same measures were -30.3 kcal/mol and 53.8 °C.
For GTATGCCGAAAGGCTTAC (((.(((....))).))) the same measures were -19 kcal/mol and 50.6 °C.
For GTATGCGAAAGCACATAC ((((((....)))..))) the same measures were -11.2 kcal/mol and 31.8 °C.
As to GTATGCGAAAGCACGTAC ((((((....)))..))), in data set [1], the folding enthalpy is -8.02 kcal/mol. Also, in data set [2], the Tm turned out to be 34.1 °C.
For GTATGCGAAAGCACTAC ((((((....))).))) the same measures were -13.2 kcal/mol and 37.3 °C.
On the same counts, the results for GTATGCGAAAGCATTAC ((((((....))).))) are -13.8 kcal/mol and 43.4 °C.
On the same counts, the results for GTATGCGGAAACGCATAC (((((((....))))))) are -33.5 kcal/mol and 68.2 °C.
Take GTATGCGGAAACGTGTAC (((..((....))..))): the folding enthalpy in data set [1] was -30.2 kcal/mol. Also, the Tm in data set [2] is 39.4 °C.
For GTATGGAAACATAC (((((....))))) the same measures were -23.5 kcal/mol and 43.4 °C.
In the case of GTATGGGCGAAAGCCTAC (((..(((....)))))), the folding enthalpy in data set [1] is -7.19 kcal/mol. Besides, the Tm in data set [2] was 36.9 °C.
On the same counts, the results for GTATGGGGAAACCCACAC ((.((((....)))).)) are -18.9 kcal/mol and 35.1 °C.
For GTATGGGGAAACCTGTAC (((..((....))..))) the same measures were -17.1 kcal/mol and 32.2 °C.
On the same counts, the results for GTATGGGGAAACTCATAC (((((.(....).))))) are -34.5 kcal/mol and 40.5 °C.
Take GTATGGGGAAACTCGTAC (((.(.(....).).))): in data set [1], the folding enthalpy was -11.6 kcal/mol. Further, the Tm in data set [2] worked out at 29.1 °C.
GTATGTGCGAAAGCATAC (((..(((....)))))): the folding enthalpy in data set [1] was -11.7 kcal/mol. Besides, the Tm in data set [2] turned out to be 35 °C.
For GTATGTGGAAACACACAC ((.((((....)))).)) the same measures were -17.1 kcal/mol and 35.2 °C.
As to GTATTACGAAAGTAGTAC (((.(((....))).))), in data set [1], the folding enthalpy is -28.4 kcal/mol. Also, in data set [2], the Tm stood at 41.3 °C.
For the sequence GTATTAGGAAACTAATGC (.(((((....))))).), in data set [1], the folding enthalpy was -28.2 kcal/mol. Further, in data set [2], the Tm was determined as 34.2 °C.
On the same counts, the results for GTATTCACGAAAGTGTAC (((..(((....)))))) are -9.14 kcal/mol and 25.8 °C.
For GTATTCCCGAAAGGGTAC (((..(((....)))))) the same measures were -8.03 kcal/mol and 32.9 °C.
On the same counts, the results for GTATTCCGAAAGGATTAC (((.(((....))).))) are -28.2 kcal/mol and 43.5 °C.
Take GTATTCGGAAACGAACAC ((.((((....)))).)): the folding enthalpy in data set [1] is -25.9 kcal/mol. Besides, in data set [2], the Tm came out at 34.3 °C.
On to GTATTCGGAAACGGATAC ((((.((....)).)))), for which the folding enthalpy in data set [1] is -33.2 kcal/mol. In addition, the Tm in data set [2] is 45.1 °C.
For the sequence GTATTGCGAAAGCAGTAC (((.(((....))).))), the folding enthalpy in data set [1] was -26.8 kcal/mol. The Tm in data set [2] was determined as 51.6 °C.
On the same counts, the results for GTATTGGGAAACCAACAC ((.((((....)))).)) are -15 kcal/mol and 31.4 °C.
On to GTATTGGGAAACCAATAC (((((((....))))))), for which the folding enthalpy in data set [1] was -43.7 kcal/mol. Also, in data set [2], the Tm turned out to be 53.8 °C.
In the case of GTATTTGAAAAAATAC ((((((....)))))), the folding enthalpy in data set [1] was -25.2 kcal/mol. Also, the Tm in data set [2] was determined as 38.1 °C.
On the same counts, the results for GTATTTGCGAAAGCATAC (((..(((....)))))) are -9.06 kcal/mol and 28.7 °C.
On the same counts, the results for GTATTTGGAAACAAATAC (((((((....))))))) are -44.3 kcal/mol and 50.5 °C.
On the same counts, the results for GTCAAACGAAAGTTCGAC (((.(((....))).))) are -30.7 kcal/mol and 43.1 °C.
GTCAACCGAAAGGTAGAC (((.(((....))).))): in data set [1], the folding enthalpy was -31.6 kcal/mol. In addition, in data set [2], the Tm was found to be 51.5 °C.
For GTCAACGAAAGTTACGAC ((((((....)))..))) the same measures were -16.4 kcal/mol and 34.5 °C.
As to GTCAACGAAAGTTAGAC ((((((....))).))), the folding enthalpy in data set [1] is -23.5 kcal/mol. The Tm in data set [2] amounted to 41 °C.
Regarding GTCAACGAAAGTTGGAC ((((((....))).))), the folding enthalpy in data set [1] was -13.2 kcal/mol. Moreover, the Tm in data set [2] turned out to be 39.7 °C.
On to GTCAACGAAAGTTGTGAC ((((((....)))..))), for which the folding enthalpy in data set [1] was -10.8 kcal/mol. The Tm in data set [2] turned out to be 33 °C.
Turning to GTCAACGAAAGTTTGAC ((((((....))).))), in data set [1], the folding enthalpy is -28.6 kcal/mol. The Tm in data set [2] was 46.9 °C.
On the same counts, the results for GTCAACGAAAGTTTTGAC ((((((....)))..))) are -17.4 kcal/mol and 32.8 °C.
With GTCAACGGAAACGTTAAC ((.((((....)))).)), in data set [1], the folding enthalpy is -17.6 kcal/mol. The Tm in data set [2] stood at 33.7 °C.
With GTCAAGCGAAAGCTAGAC (((.(((....))).))), the folding enthalpy in data set [1] is -25.6 kcal/mol. Moreover, the Tm in data set [2] stood at 52.8 °C.
On the same counts, the results for GTCAAGCGAAAGCTGAC (((.(((....)))))) are -25.6 kcal/mol and 58.6 °C.
With GTCAATCGAAAGATCGAC (((.(((....))).))), the folding enthalpy in data set [1] was -29 kcal/mol. For the same sequence, the Tm in data set [2] was 41.2 °C.
On the same counts, the results for GTCAATCGAAAGATGAC (((.(((....)))))) are -25.7 kcal/mol and 45.9 °C.
On the same counts, the results for GTCAATGGAAACGTTGAC (((((.(....).))))) are -31.2 kcal/mol and 48.1 °C.
As for GTCACACGAAAGTGGGAC (((.(((....))).))), the folding enthalpy in data set [1] was -31.9 kcal/mol. Moreover, the Tm in data set [2] amounted to 69.1 °C.
Take GTCACAGGAAACTGCGAC (((.(((....))).))): the folding enthalpy in data set [1] is -28.8 kcal/mol. Further, the Tm in data set [2] is 46.1 °C.
Consider GTCACCCGAAAGGGCGAC (((.(((....))).))), for which the folding enthalpy in data set [1] was -35.7 kcal/mol. In addition, in data set [2], the Tm stood at 58.9 °C.
On to GTCACGCCGAAAGGCGAC (((..(((....)))))), for which the folding enthalpy in data set [1] is -6.44 kcal/mol. For the same sequence, the Tm in data set [2] is 32.1 °C.
On the same counts, the results for GTCACGCGAAAGCGGAC (((.(((....)))))) are -15.1 kcal/mol and 57 °C.
